Data taken from ChEMBL document CHEMBL1781977, “Design and synthesis of 3,5-diarylisoxazole derivatives as novel class of anti-hyperglycemic and lipid lowering agents” (Bioorg Med Chem, 2009).
pIC50: −log10 of the molar value. Active and inactive are the calls of the source. No cut-off for these calls is given here.

How the values were obtained:
[1] = target: T1, Tyrosine-protein phosphatase non-receptor type 1 (Homo sapiens) (UniProt P18031); assay: Inhibition of protein tyrosine phosphatase-1B at 10 uM incubated for 10 mins using pNPP substrate by modified Goldstein method; parameters: Activity: scale not given: the % may be the effect or the level left
T1 sequence (whole entry): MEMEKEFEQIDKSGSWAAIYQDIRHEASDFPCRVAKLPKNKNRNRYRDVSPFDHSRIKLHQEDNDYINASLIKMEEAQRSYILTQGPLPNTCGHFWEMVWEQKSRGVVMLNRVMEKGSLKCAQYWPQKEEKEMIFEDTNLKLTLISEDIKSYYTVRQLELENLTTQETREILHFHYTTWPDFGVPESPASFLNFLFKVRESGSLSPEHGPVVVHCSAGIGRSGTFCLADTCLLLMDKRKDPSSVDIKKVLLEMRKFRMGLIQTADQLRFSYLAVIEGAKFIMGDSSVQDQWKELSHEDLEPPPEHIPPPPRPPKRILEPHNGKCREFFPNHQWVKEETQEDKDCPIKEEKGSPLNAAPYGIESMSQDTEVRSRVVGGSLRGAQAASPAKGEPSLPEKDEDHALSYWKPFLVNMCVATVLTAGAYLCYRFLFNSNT
In short: (§1)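 PTP-1B: compound preincubated 10 min with enzyme, with or without 0.01% Triton X-100. Then 10 mM pNPP in 50 mM HEPES pH 7.0 with 1 mM DTT and 2 mM EDTA, 30 min at 37 °C. Stopped with 0.1 N NaOH; absorbance read at 410 nm. p-Nitrophenolate calculated using ε 1.78 × 10⁴ M⁻¹cm⁻¹. Sodium orthovanadate used as reference.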

Rattus norvegicus [2] = assay: Antihyperglycemic activity against sucrose challenged streptozotocin-induced diabetic Sprague-Dawley albino rat assessed as reduction in blood glucose level administered orally 30 mins before sucrose challenge; type: functional; conditions: po
In short: (§2)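 Streptozotocin-diabetic Sprague Dawley rats: streptozotocin 60 mg/kg ip in citrate pH 4.5; rats at 144–270 mg/dl after 48 h used. Oral doses of 7.5–100 mg/kg in 1.0% gum acacia, then sucrose 2.5 g/kg. Glucose measured at 30, 60, 90, 120, 180, 240, 300 and 1440 min. ED50 taken from dose response. Mean ± SD, n = 5; Dunnett's test.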

Mus musculus [3] = organism: Mus musculus; assay: Antihyperglycemic activity in C57BL/Ks db/db mouse assessed as reduction in blood glucose level measured after 3 days relative to control; type: functional
[4] = target: Dipeptidyl peptidase 4 (Homo sapiens) (UniProt P27487); assay: Inhibition of DPP4 assessed as rate of substrate cleavage using Gly-Pro-AMC substrate by spectrofluorometry
Dipeptidyl peptidase 4 (Homo sapiens), sequence (P27487 whole entry, looked up): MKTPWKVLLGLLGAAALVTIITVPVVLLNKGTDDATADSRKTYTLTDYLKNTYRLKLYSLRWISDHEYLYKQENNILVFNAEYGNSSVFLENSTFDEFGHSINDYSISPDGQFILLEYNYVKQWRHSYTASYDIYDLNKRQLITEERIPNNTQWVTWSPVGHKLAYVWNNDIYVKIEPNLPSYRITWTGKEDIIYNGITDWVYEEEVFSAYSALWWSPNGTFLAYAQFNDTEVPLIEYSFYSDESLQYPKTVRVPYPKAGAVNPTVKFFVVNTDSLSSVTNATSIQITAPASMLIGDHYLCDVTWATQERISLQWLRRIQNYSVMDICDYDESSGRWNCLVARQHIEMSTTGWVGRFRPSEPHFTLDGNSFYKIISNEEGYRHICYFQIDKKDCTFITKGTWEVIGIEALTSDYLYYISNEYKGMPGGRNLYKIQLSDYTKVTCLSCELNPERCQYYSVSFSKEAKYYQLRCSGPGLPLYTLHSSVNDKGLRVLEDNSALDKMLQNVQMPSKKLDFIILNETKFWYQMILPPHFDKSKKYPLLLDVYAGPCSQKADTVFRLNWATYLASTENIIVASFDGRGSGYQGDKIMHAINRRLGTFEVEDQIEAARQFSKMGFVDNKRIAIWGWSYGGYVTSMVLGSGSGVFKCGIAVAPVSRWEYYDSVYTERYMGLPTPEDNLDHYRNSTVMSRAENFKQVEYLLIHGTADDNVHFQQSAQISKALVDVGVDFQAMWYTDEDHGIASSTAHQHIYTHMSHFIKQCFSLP
In short: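 DPP-IV activity read by fluorescence at 37 °C, excitation 355 nm and emission 460 nm. Initial rate calculated over the first 15 min as increase in fluorescence intensity.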

[5] = target: T2, Tyrosine-protein phosphatase non-receptor type 1 (Homo sapiens, UniProt P18031); assay: Inhibition of protein tyrosine phosphatase-1B at 10 uM incubated for 10 mins using pNPP substrate in absence of Triton X-100 by modified Goldstein method; in short: as §1
T2 sequence (P18031 whole entry): T1 sequence (whole entry)

Mus musculus [6] = assay: Antidyslipidemic activity in C57BL/Ks db/db mouse assessed as reduction in plasma cholesterol level at 100 mg/kg, po; type: functional
In short: (§3)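 db/db mice (C57BL/KsBom, 12–18 weeks, 5 male and 5 female) dosed orally at 100 mg/kg in 1.0% gum acacia. Blood collected on day 8 for serum lipids. Mean ± SD, n = 5, against vehicle-treated db/db controls; Dunnett's test.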

Rattus norvegicus [7] = assay: Antihyperglycemic activity against sucrose challenged streptozotocin-induced diabetic Sprague-Dawley albino rat assessed as reduction in blood glucose level at 100 mg/kg, po administered 30 mins before sucrose challenge measured after 5 hrs; type: functional
In short: (§4)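 Male Sprague Dawley rats, 160 ± 20 g, fasted overnight, given streptozotocin 60 mg/kg ip in 100 mM citrate pH 4.5. Rats with glucose 144–270 mg/dl at 48 h count as diabetic, 5–6 per group. Dosed 100 mg/kg orally in 1.0% gum acacia. Sucrose 2.5 g/kg given 30 min later. Glucose read at 30–300 min and 24 h. Non-responders excluded.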

Rattus norvegicus [8] = assay: Antihyperglycemic activity against sucrose challenged streptozotocin-induced diabetic Sprague-Dawley albino rat assessed as reduction in blood glucose level at 25 mg/kg, po administered 30 mins before sucrose challenge; type: functional; in short: as §2
Mus musculus [9] = assay: Antidyslipidemic activity in C57BL/Ks db/db mouse assessed as plasma HDL-cholesterol level at 100 mg/kg, po; type: functional; in short: as §3
[10] = target: T2, Tyrosine-protein phosphatase non-receptor type 1; assay: Inhibition of protein tyrosine phosphatase-1B at 10 uM incubated for 10 mins using pNPP substrate in presence of 0.01% Triton X-100 by modified Goldstein method; in short: as §1
Mus musculus [11] = assay: Antihyperglycemic activity in C57BL/Ks db/db mouse assessed as reduction in blood glucose level at 100 mg/kg, po measured 6 days post dose by postprandial glucose tolerance test; type: functional; conditions: 144 h
In short: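 C57BL/KsBom-db mice, 12–18 weeks, 40–50 g, 5 male and 5 female, at 23 °C with 12/12 h light cycle. Treated orally at 100 mg/kg, vehicle 1.0% gum acacia. Day 6 postprandial test: glucose at −0.5 h and 0 h, then at 1, 2, 3, 4 and 6 h after dosing.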

Mus musculus [12] = assay: Antidyslipidemic activity in C57BL/Ks db/db mouse assessed as reduction in plasma triglyceride level at 100 mg/kg, po; type: functional; in short: as §3
Rattus norvegicus [13] = assay: Antihyperglycemic activity against sucrose challenged streptozotocin-induced diabetic Sprague-Dawley albino rat assessed as reduction in blood glucose level at 100 mg/kg, po administered 30 mins before sucrose challenge; type: functional; in short: as §4
Rattus norvegicus [14] = assay: Antihyperglycemic activity against sucrose challenged streptozotocin-induced diabetic Sprague-Dawley albino rat assessed as reduction in blood glucose level at 100 mg/kg, po administered 30 mins before sucrose challenge measured after 24 hrs; type: functional; in short: as §4
Rattus norvegicus [15] = assay: Antihyperglycemic activity in Charles Foster/Wistar albino rat assessed as reduction in blood glucose level at 100 mg/kg, po administered 30 mins before sucrose challenge; type: functional
In short: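 Male Charles Foster/Wistar rats, 160 ± 20 g, fasted 16 h; animals with glucose 60–80 mg/dl used, 5–6 per group. Given 100 mg/kg orally as suspension in 1.0% gum acacia (controls vehicle alone). Sucrose 10.0 g/kg orally 30 min later. Glucometer readings at 30, 60, 90, 120 min. Percent activity derived from AUC of treated versus control groups.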

Mus musculus [16] = assay: Antihyperglycemic activity in C57BL/Ks db/db mouse assessed as reduction in blood glucose level at 100 mg/kg, po measured 10 days post dose by postprandial glucose tolerance test; type: functional; conditions: 240 h, in the assay text read “oral glucose tolerance test” for “postprandial glucose tolerance test”
In short: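 db/db mice (C57BL/KsBom, 12–18 weeks, 40–50 g) given 100 mg/kg orally, vehicle 1.0% gum acacia. Day 10 OGTT after overnight fast: glucose at −30 min and drug given, then glucose at 0 min. Glucose 3 g/kg given, with readings at 30, 60, 90 and 120 min.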

Rattus norvegicus [17] = assay: Antihyperglycemic activity against sucrose challenged streptozotocin-induced diabetic Sprague-Dawley albino rat assessed as reduction in blood glucose level at 50 mg/kg, po administered 30 mins before sucrose challenge; type: functional; in short: as §2
Rattus norvegicus [18] = assay: Antihyperglycemic activity against sucrose challenged streptozotocin-induced diabetic Sprague-Dawley albino rat assessed as reduction in blood glucose level at 7.5 mg/kg, po administered 30 mins before sucrose challenge; type: functional; in short: as §2
Rattus norvegicus [19] = assay: Antihyperglycemic activity against sucrose challenged streptozotocin-induced diabetic Sprague-Dawley albino rat assessed as reduction in blood glucose level at 15 mg/kg, po administered 30 mins before sucrose challenge; type: functional; in short: as §2
[20] = target: T3, Peroxisome proliferator-activated receptor gamma (Homo sapiens) (UniProt P37231); assay: Activation of PPARgamma by receptor transactivation assay
T3 sequence (whole entry): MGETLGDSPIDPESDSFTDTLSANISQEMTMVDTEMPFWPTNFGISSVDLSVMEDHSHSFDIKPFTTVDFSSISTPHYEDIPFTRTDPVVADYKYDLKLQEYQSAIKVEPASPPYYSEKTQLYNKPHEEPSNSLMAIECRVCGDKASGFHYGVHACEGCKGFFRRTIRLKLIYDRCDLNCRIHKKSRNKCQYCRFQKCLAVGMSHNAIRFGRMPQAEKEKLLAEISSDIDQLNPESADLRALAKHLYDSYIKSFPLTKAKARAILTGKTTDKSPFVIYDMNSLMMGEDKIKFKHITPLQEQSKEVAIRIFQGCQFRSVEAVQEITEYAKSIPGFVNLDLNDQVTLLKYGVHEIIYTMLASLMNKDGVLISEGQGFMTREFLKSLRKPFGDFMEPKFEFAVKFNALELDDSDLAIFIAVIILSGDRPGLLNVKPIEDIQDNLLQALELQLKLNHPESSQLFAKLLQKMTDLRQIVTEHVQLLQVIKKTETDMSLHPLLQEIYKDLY

Row | Compound | inhibition [1] [%] | ED50 (Rattus norvegicus [2]) [mg/kg] | inhibition (INH) (Mus musculus [3]) [%] | inhibition [4] | pIC50 [5] | inhibition in vivo at 100 mg/kg (Mus musculus [6]) [%] | inhibition in vivo at 100 mg/kg (Rattus norvegicus [7]) [%] | inhibition in vivo at 25 mg/kg (Rattus norvegicus [8]) [%] | Activity (Mus musculus [9]) [%] | pIC50 [10] | inhibition in vivo at 100 mg/kg (Mus musculus [11]) [%] | inhibition in vivo at 100 mg/kg (Mus musculus [12]) [%] | inhibition in vivo at 100 mg/kg (Rattus norvegicus [13]) [%] | inhibition in vivo at 100 mg/kg (Rattus norvegicus [14]) [%] | inhibition in vivo at 100 mg/kg (Rattus norvegicus [15]) [%] | inhibition in vivo at 100 mg/kg (Mus musculus [16]) [%] | inhibition in vivo at 50 mg/kg (Rattus norvegicus [17]) [%] | inhibition in vivo at 7.5 mg/kg (Rattus norvegicus [18]) [%] | inhibition in vivo at 15 mg/kg (Rattus norvegicus [19]) [%] | further results
1 | COc1ccc(-c2cc(-c3ccccc3)no2)c(OCCN2CCCC2)c1 | 99.2 | 54.8 | 22.8 | inactive | 5.82 | -17.6 | 27.7 | 15.2 | 3 | 5.82 | 21.4 | -10.5 | 27.7 | 28.7 | 36.9 | 21.6 | 18.5 | 11.5 | 13.7 | –
2 | COc1ccc(-c2cc(-c3ccccc3)no2)c(OCCN2CCCCC2)c1 | 76.3 | 64.5 | 18.5 | inactive | 5.06 | -12.2 | 17.6 | 14 | 1.3 | 5.05 | 17.4 | -7.5 | 20.7 | 18.7 | 27.6 | 16.1 | 16.7 | 9.8 | 12.6 | Activity [20]: inactive
3 | CCN(CC)CCOc1cc(OC)ccc1-c1cc(-c2ccccc2)no1 | 94.7 | 45.3 | 21 | inactive | 5.53 | -14.5 | 26.9 | 19.5 | 3.9 | 5.54 | 22.6 | -12 | 25.4 | 25.7 | 29.9 | 21.5 | 21.7 | 10.3 | 15.5 | –
4 | COc1ccc(-c2cc(-c3ccccc3)no2)c(OCC(O)CN2CCCC2)c1 (configuration not stated) | – | 80.2 | 15.7 | inactive | 5.47 | -9.8 | 18.5 | 13.8 | 1.8 | 5.38 | 15.9 | -8.5 | 18.5 | 17.6 | 26.8 | 15.5 | 17.9 | 8.4 | 11.6 | Activity [1]: 86.2%
